# Measurements taken from ChEMBL document CHEMBL4251664, “Biocompatible Boron-Containing Prodrugs of Belinostat for the Potential Treatment of Solid Tumors” (ACS Med Chem Lett, 2018).
# Legend:
# [1] = tested on: MDA-MB-231; assay: Prodrug conversion in human MDA-MB-231 cells assessed as belinostat level after 6 days by UHPLC-MS/MS analysis; format: ADME, cell-based; settings: mda-mb-231, 144 h
# Method in brief: (§1)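 MDA-MB-231 or HeLa cells were incubated with the pinacol boronate prodrug, and culture medium was sampled daily from day 1 to day 6. The prodrug, boronic acid forms and belinostat were separated, identified and quantified by HPLC coupled to an Orbitrap mass spectrometer. Results are in ng/mL as mean ± SEM of triplicate experiments.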
# [2] = Drug uptake in tumor of ovariectomized nu/nu mouse implanted with human MCF7 cells assessed as (E)-4-((3-(3-(N-phenylsulfamoyl)phenyl)acrylamidooxy)methyl)phenylboronic acid level at 10 mg/kg, sc administered once daily for 22 days measured post last dose by HPLC-MS/MS analysis; format: ADME, organism-based, Neoplasm; settings: in vivo, 528 h
# Method in brief: (§2)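 After 22 days of 10 mg/kg/day subcutaneous dosing in MCF-7 xenograft mice, animals were sacrificed. Tumours were excised, homogenized and extracted, then analysed by HPLC–MS/MS for belinostat and the free boronic acid. Results are expressed as ng/g tissue.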
# [3] = tested on: A549; assay: Antiproliferative activity against human A549 cells after 72 hrs by resazurin dye based fluorescence assay; format: functional, cell-based; settings: A549, 72 h
# [4] = tested on: MCF7; assay: Antitumor activity against human MCF7 cells implanted in ovariectomized nu/nu mouse assessed as tumor volume at 10 mg/kg, sc administered once daily for 22 days measured post last dose (reference value: 869 +/- 173 mm3); format: functional
# [5] = molecular target: Histone deacetylase; assay: Inhibition of HDAC in human cell lysates using fluoro-substrate peptide/fluoro-deacetylated peptide as substrate incubated for 20 mins measured at 1 to 2 mins interval for 30 to 60 mins by fluorescence assay; format: protein assay
# [6] = tested on: MCF7; assay: Antitumor activity against human MCF7 cells implanted in ovariectomized nu/nu mouse assessed as tumor growth inhibition at 10 mg/kg, sc administered once daily for 22 days measured post last dose relative to control; format: functional; settings: 528 h, read-out: TGI
# [7] = tested on: Mus musculus; assay: Toxicity in ovariectomized nu/nu mouse implanted with human MCF7 cells assessed as effect on body weight at 10 mg/kg, sc administered once daily for 22 days; format: organism-based; settings: in vivo, 528 h
# Method in brief: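 MCF-7 xenograft in mice, dosed 10 mg/kg/day by subcutaneous injection alongside a vehicle group. Treatment ran 22 days. Body weights were compared with the vehicle group, and tumour volume was measured over the same period. At the end, mice were sacrificed and tumours removed.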
# [8] = tested on: MCF7; assay: Antitumor activity against human MCF7 cells implanted in ovariectomized nu/nu mouse assessed as tumor volume at 10 mg/kg, sc administered once daily for 22 days measured post last dose relative to control; format: functional
# [9] = tested on: HeLa; assay: Prodrug conversion in human HeLa cells assessed as (E)-4-((3-(3-(N-phenylsulfamoyl)phenyl)acrylamidooxy)methyl)phenylboronic acid level after 6 days by UHPLC-MS/MS analysis; format: ADME, cell-based; settings: 144 h; method in brief: as §1
# [10] = tested on: MCF-10A; assay: Cytotoxicity against human MCF10A cells assessed as reduction in cell proliferation at 10 uM after 72 hrs by resazurin dye based fluorescence assay
# [11] = tested on: MDA-MB-231; assay: Prodrug conversion in human MDA-MB-231 cells assessed as belinostat level after 1 day by UHPLC-MS/MS analysis; format: ADME, cell-based; settings: mda-mb-231, 24 h; method in brief: as §1
# [12] = Drug uptake in tumor of ovariectomized nu/nu mouse implanted with human MCF7 cells assessed as belinostat level at 10 mg/kg, sc administered once daily for 22 days measured post last dose by HPLC-MS/MS analysis; format: ADME, organism-based, Neoplasm; settings: in vivo, 528 h; method in brief: as §2
# [13] = tested on: MDA-MB-231; assay: Prodrug conversion in human MDA-MB-231 cells assessed as (E)-4-((3-(3-(N-phenylsulfamoyl)phenyl)acrylamidooxy)methyl)phenylboronic acid level after 6 days by UHPLC-MS/MS analysis; format: ADME, cell-based; settings: mda-mb-231, 144 h; method in brief: as §1
# [14] = molecular target: T1, Histone deacetylase 8 (Homo sapiens, UniProt Q9BY41); assay: Inhibition of human HDAC8 using RHK(Ac)K(Ac)AMC as substrate
# T1 sequence (Q9BY41 whole entry): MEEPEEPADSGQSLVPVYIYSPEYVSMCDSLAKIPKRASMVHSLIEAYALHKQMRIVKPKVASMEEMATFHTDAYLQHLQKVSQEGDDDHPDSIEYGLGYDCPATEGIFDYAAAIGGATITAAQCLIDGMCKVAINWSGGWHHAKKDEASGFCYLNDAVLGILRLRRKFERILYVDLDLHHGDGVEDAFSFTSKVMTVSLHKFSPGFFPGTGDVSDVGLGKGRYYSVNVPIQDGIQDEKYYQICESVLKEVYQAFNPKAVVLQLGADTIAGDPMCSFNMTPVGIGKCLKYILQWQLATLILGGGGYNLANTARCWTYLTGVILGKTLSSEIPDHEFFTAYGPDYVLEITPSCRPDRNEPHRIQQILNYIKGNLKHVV
# [15] = tested on: MDA-MB-231; assay: Antiproliferative activity against human MDA-MB-231 cells after 72 hrs by resazurin dye based fluorescence assay; format: functional, cell-based; settings: MDA-MB-231, 72 h
# [16] = tested on: HeLa; assay: Prodrug conversion in human HeLa cells assessed as (E)-4-((3-(3-(N-phenylsulfamoyl)phenyl)acrylamidooxy)methyl)phenylboronic acid level after 1 day by UHPLC-MS/MS analysis; format: ADME, cell-based; settings: 24 h; method in brief: as §1
# [17] = tested on: MDA-MB-231; assay: Prodrug conversion in human MDA-MB-231 cells assessed as belinostat level after 2 days by UHPLC-MS/MS analysis; format: ADME, cell-based; settings: mda-mb-231, 48 h; method in brief: as §1
# [18] = tested on: MCF7; assay: Antitumor activity against human MCF7 cells implanted in ovariectomized nu/nu mouse assessed as tumor weight at 10 mg/kg, sc administered once daily for 22 days measured post last dose (reference value: 743 +/- 142 mg); format: functional
# [19] = tested on: MDA-MB-231; assay: Prodrug conversion in human MDA-MB-231 cells assessed as belinostat level after 4 days by UHPLC-MS/MS analysis; format: ADME, cell-based; settings: mda-mb-231, 96 h; method in brief: as §1
# [20] = tested on: MDA-MB-231; assay: Prodrug conversion in human MDA-MB-231 cells assessed as belinostat level after 3 days by UHPLC-MS/MS analysis; format: ADME, cell-based; settings: mda-mb-231, 72 h; method in brief: as §1
# [21] = tested on: HeLa; assay: Prodrug conversion in human HeLa cells assessed as (E)-4-((3-(3-(N-phenylsulfamoyl)phenyl)acrylamidooxy)methyl)phenylboronic acid level after 4 days by UHPLC-MS/MS analysis; format: ADME, cell-based; settings: 96 h; method in brief: as §1
# [22] = tested on: HeLa; assay: Prodrug conversion in human HeLa cells assessed as belinostat level after 5 days by UHPLC-MS/MS analysis; format: ADME, cell-based; settings: 120 h; method in brief: as §1
# [23] = tested on: HeLa; assay: Prodrug conversion in human HeLa cells assessed as (E)-4-((3-(3-(N-phenylsulfamoyl)phenyl)acrylamidooxy)methyl)phenylboronic acid level after 5 days by UHPLC-MS/MS analysis; format: ADME, cell-based; settings: 120 h; method in brief: as §1
# [24] = tested on: HeLa; assay: Prodrug conversion in human HeLa cells assessed as belinostat level after 4 days by UHPLC-MS/MS analysis; format: ADME, cell-based; settings: 96 h; method in brief: as §1
# [25] = tested on: SK-MEL-28; assay: Antiproliferative activity against human SK-MEL-28 cells after 72 hrs by resazurin dye based fluorescence assay; format: functional, cell-based; settings: SK-MEL-28, 72 h
# [26] = tested on: HeLa; assay: Prodrug conversion in human HeLa cells assessed as (E)-4-((3-(3-(N-phenylsulfamoyl)phenyl)acrylamidooxy)methyl)phenylboronic acid level after 3 days by UHPLC-MS/MS analysis; format: ADME, cell-based; settings: 72 h; method in brief: as §1
# [27] = tested on: MCF7; assay: Antitumor activity against human MCF7 cells implanted in ovariectomized nu/nu mouse assessed as tumor volume at 10 mg/kg, sc administered once daily for 22 days measured on day 12 during compound dosing (reference value: 869 +/- 173 mm3); format: functional
structure (smiles),measurement,setting,value
CC1(C)OB(c2ccc(CONC(=O)/C=C/c3cccc(S(=O)(=O)Nc4ccccc4)c3)cc2)OC1(C)C,Drug metabolism,[1],27.8 ng/mL
same,Drug uptake,[2],51 ng/g
same,IC50,[3],453 nM
same,Activity,[4],127 mm3
same,EC50,[5],350 nM
same,inhibition in vivo at 10 mg/kg,[6],85.4%
same,Activity,[7],Non-Toxic
same,T/C,[8],14.6%
same,Drug metabolism,[9],49.6 ng/mL
same,Activity,[10],Non-Toxic
same,Drug metabolism,[11],30.7 ng/mL
same,Drug uptake,[12],57 ng/g
same,Drug metabolism,[13],130.9 ng/mL
same,EC50,[14],341000 nM
same,IC50,[15],303 nM
same,Drug metabolism,[16],282.7 ng/mL
same,Drug metabolism,[17],27.7 ng/mL
same,Activity,[18],109 mg
same,Drug metabolism,[19],19.8 ng/mL
same,Drug metabolism,[20],20.3 ng/mL
same,Drug metabolism,[21],107 ng/mL
same,Drug metabolism,[22],3.7 ng/mL
same,Drug metabolism,[23],82.7 ng/mL
same,Drug metabolism,[24],7.8 ng/mL
same,IC50,[25],678 nM
same,Drug metabolism,[26],144.9 ng/mL
same,Activity,[27],153 mm3
